MT1-MMP txn act: MT1-MMP promoter reporter activation – cell-based, luciferase luminescence, primary screen. HT1080 MT1-MMP promoter luciferase reporter, overnight; active compounds read high. activation factor at 10 µM. 86,000 tested, 0.16% active;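 active = activation factor of at least 2 for MT1-MMP transcription at 10 µM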
SF-1 act: activators of human SF-1, primary screen, cell-based, CHO-K1, Gal4-SF-1 LBD, luciferase luminescence; CHO-K1 Gal4-SF-1 LBD luciferase reporter; % increase over DMSO SF-1-specific signal; activation, % at 10 µM; 65,000 tested, 1.9% active;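 active = activation above the mean activation of all tested compounds plus 3 SD, cut at about 50% in these data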
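Material: Gal4–SF-1 LBD one-hybrid luciferase reporter in CHO-K1 cells | Amount: 4,000 cells per well | Compound dosing: 10 µM single point, 1% DMSO | Schedule: 20 h compound treatment, 37 °C | Measured by: SteadyLite luciferase luminescence | Evaluation: Percent activation versus DMSO | Control set: DMSO-treated SF-1-transfected cells as negative, DMSO-treated mock-transfected cells lacking SF-1 as background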
RORA act: activators of orphan receptor RORA, primary screen, cell-based, luminescence; Nuclear receptor ROR-alpha (Homo sapiens), P35398; CHO-K1 Gal4-RORA LBD luciferase reporter; percent increase over mock-subtracted basal signal; activation, % at 10 µM; 65,000 tested, 1.5% active; AID 560, 2006;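 active = activation above the mean of all tested compounds plus 3 SD, cut at about 49% in these data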;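 note: 0% = DMSO-treated RORA cells and 100% = added signal equal to DMSO minus mock-transfected cells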
Target sequence (P35398 whole entry, looked up, the tested form may be a part): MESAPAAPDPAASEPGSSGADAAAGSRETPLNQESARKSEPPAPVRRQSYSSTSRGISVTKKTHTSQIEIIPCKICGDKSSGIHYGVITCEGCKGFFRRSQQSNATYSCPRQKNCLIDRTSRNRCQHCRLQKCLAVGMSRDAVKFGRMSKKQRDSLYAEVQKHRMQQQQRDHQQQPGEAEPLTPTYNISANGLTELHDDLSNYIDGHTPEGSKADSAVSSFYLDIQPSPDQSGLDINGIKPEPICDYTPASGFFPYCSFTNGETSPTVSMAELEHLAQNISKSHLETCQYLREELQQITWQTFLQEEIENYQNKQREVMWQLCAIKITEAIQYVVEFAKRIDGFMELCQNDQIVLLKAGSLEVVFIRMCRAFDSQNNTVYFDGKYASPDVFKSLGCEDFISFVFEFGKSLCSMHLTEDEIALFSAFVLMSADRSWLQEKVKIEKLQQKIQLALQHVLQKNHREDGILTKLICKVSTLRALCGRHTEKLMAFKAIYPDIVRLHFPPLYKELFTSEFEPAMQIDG
CD11b adhes enh: enhancers of CD11b/CD18 adhesion to fibrinogen, primary screen, K562 cells, luminescence; activation, % at 10 µM; 93,000 tested, 0.07% active; ATPlite luminescence; Integrin beta-2 (Homo sapiens) + Integrin alpha-M (Homo sapiens), P05107+P11215; AID 1499, 2009;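 active = 10 µM primary screen giving 50% or more activity, confirmed by 40% or more on retest at that dose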
Mac1 fbg inh: inhibitors of CD11b/CD18 adhesion to fibrinogen, primary screen, K562 cells, luminescence; 93,000 tested, 0.54% active; Integrin beta-2 (Homo sapiens) + Integrin alpha-M (Homo sapiens), P05107+P11215; ATPlite luminescence; Mn2+ added to activate the integrin; inhibition, % at 10 µM;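 active = primary inhibition of 50% or more at 10 µM, then 40% or more on retest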
TNAP act mid DEA: human TNAP enzyme activators, primary screen, biochemical, luminescent, intermediate phosphate acceptor level; Alkaline phosphatase, tissue-nonspecific isozyme (Homo sapiens), P05186; purified TNAP, CDP-star luminescence, 100 mM DEA, 30 min; active compounds read high; scale: 0 levamisole-inhibited, 1 vehicle-only enzyme; activation factor at 20 µM; 64,000 tested, under 10 active; AID 813, 2007;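 active = activation factor of at least 2 at 20 µM, relative to controls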
* = called active by the depositor; nt = not tested or not shown. Sampled rows, rich in hits. Any-hit rate of the full collection: about 2.1%.

SMILES	MT1-MMP txn act	SF-1 act	RORA act	CD11b adhes enh	Mac1 fbg inh	TNAP act mid DEA
O=C(Nc1ccc(F)c(Cl)c1)c1ccc2c(=O)n3c(nc2c1)CCCCC3	1.5	74*	30	-4	-21	1
CCc1cc(/C(Cc2csc(C)n2)=N/O)c(O)cc1O	0.8	nt	nt	-9	80*	nt
CCCNC(=O)CSc1nnc(C)s1	0.9	nt	nt	1	2	nt
Cc1ccccc1SCC(=O)OCC(=O)Nc1sccc1C(N)=O	nt	nt	nt	-6	86	nt
Cc1ccc(NC(=O)c2nnn(-c3cc(C)cc(C)c3)c2N)cc1	1.3	70*	66*	1	0	0.8
Nc1ccc(C(=O)OCc2nc3c(ccc4ccccc43)[nH]2)cc1	2.5*	nt	nt	nt	nt	nt
Cc1sc2c(c1C)c(=O)nc1n2Cc2ccccc2-1	nt	nt	nt	-4	-5	nt
COc1ccc(S(=O)(=O)Nc2ccc(O)c(Sc3ncn[nH]3)c2)cc1	1.1	nt	nt	nt	nt	nt
O=C(O)c1ccc(Cl)c(S(=O)(=O)NCc2ccco2)c1	1.7	2	-17	0	-9	0.9
COC(=O)[C@@H]1C[C@H]2CC[C@H](O)C[C@H]2N1Cc1ccc(N2CCOCC2)cc1	1	nt	nt	nt	nt	nt
COc1ccc(C(NC(=O)c2c(F)c(F)c(F)c(F)c2F)c2ccccc2)cc1 (centres undefined)	nt	nt	nt	-3	4	nt
Cn1cccc1CNC(=O)Nc1ccc(Cl)c(Cl)c1	1.7	66*	60*	nt	nt	nt
O=C1N/C(=C\c2ccccc2)c2ccccc21	1.3	63*	51*	1	7	0.9
COC(=O)CNc1c(-c2ccccn2)nc2ccc(Br)cn12	0.5	69*	60*	-3	0	0.9
CCN(CC)c1ccc(NC(=O)c2ccccc2F)cc1	0.6	74*	70*	-2	15	0.9
C/C(=N\O)c1ccc2c3c([nH]c2c1)CCCC3	1.3	64*	54*	4	-1	1
Cn1c(SC/C=C/c2ccccc2)nnc1-c1cnccn1	1.2	5	9	4	4	0.9
COc1ccc([C@H]2[C@H](C(=O)C(C)(C)C)N3N=Cc4ccccc4C3[C@]23N=C(c2ccccc2)OC3=O)cc1OC (some centres undefined)	1.1	nt	nt	91*	-3	nt
O=C(Nc1nnc(-c2cccs2)o1)c1cccc(C(F)(F)F)c1	1.1	4	-1	1	72*	0.8
CCC/C=C(\CCC)C(NS(=O)(=O)c1cccc2cccnc12)c1ccc(-c2ccccc2)cc1 (centres undefined)	1.2	nt	nt	nt	nt	nt
O=c1c2c3c(sc2nc2n1CCCCC2)CCCCC3	1.5	42	55*	1	3	0.8
CCOC(=O)/C(N=Nc1ccc(F)cc1)=C(/O)c1ccc([N+](=O)[O-])cc1	nt	nt	nt	0	-6	nt
NC(=O)c1cc(-c2ccccc2)sc1NC(=O)CN1CCCCC1	nt	nt	nt	0	-6	nt
Clc1ccc(Cl)c2sc(N3CCOCC3)nc12	1.3	40	7	nt	nt	0.9
Cc1nc2c(C(=O)N3CCCCC3)cnn2c(C)c1Cc1ccccc1F	1.2	42	76*	-2	24	0.9
SMILES	MT1-MMP txn act	SF-1 act	RORA act	CD11b adhes enh	Mac1 fbg inh	TNAP act mid DEA
CCN=C1S/C(=C\c2sccc2C)C(=O)N1CC	nt	nt	nt	3	5	nt
Cc1ccc(-c2nc3cc(Cl)ccc3o2)cc1	nt	nt	nt	-6	64	nt
c1cncc(-c2noc(-c3cccc4ccccc34)n2)c1	1.4	nt	nt	1	3	nt
COc1ccc(-n2c(SCC(=O)Nc3nc(C)cs3)nnc2-c2ccoc2C)cc1	2.2*	nt	nt	nt	nt	nt
COc1ccc(-c2noc(-c3ccccc3-c3ccccc3)n2)cc1	1.1	nt	nt	-2	5	nt
Cc1cccc(-n2ncc3c(N4CC(C)CC(C)C4)ncnc32)c1 (centres undefined)	1.2	51*	47	-5	9	0.9
CCOC(=O)N1CCN(C(=O)c2cc(-c3ccc(OCC)cc3)nc3ccccc23)CC1	0.8	71*	136*	-6	54	0.8
O=S(=O)(Nc1nc2ccccc2nc1N1CCN(c2ccccn2)CC1)c1ccc(Cl)cc1	1.3	-12	-3	-13	102*	nt
Cc1ccc(C(=O)Nc2ccc3c(c2)OCO3)o1	1.6	21	43	8	-35	0.9
Cc1ccc(Oc2ccc(NC(=O)c3ccco3)cc2)cc1	1.4	73*	46	-1	20	0.8
CCOC(=O)C1C(=O)C=C(/C=C/c2ccc(N(C)C)cc2)CC1c1ccccc1 (centres undefined)	nt	nt	nt	22	-9	nt
O=C(NCC1CCCO1)c1ccc(CS(=O)(=O)c2ccc(Cl)cc2)o1 (centres undefined)	1.2	nt	nt	1	-7	nt
Cc1cnc(NC(=O)CSc2nnc(COc3c(C)cccc3C)o2)s1	1.2	-1	-11	1	-10	0.9
O=C(OCc1nc2ccccc2s1)c1cnccn1	1.7	54*	53*	-3	-2	0.9
Nc1nnc(-c2cc3ccccc3oc2=O)s1	1.8	55*	42	-1	1	0.8
Cc1cc(C)nc(SCC(=O)N/N=C/c2cccc([N+](=O)[O-])c2)n1	nt	nt	nt	38	7	nt
Clc1ccc(-c2cn3c(n2)CCC3)cc1	1.7	72*	22	4	5	0.8
CCOC(=O)CNc1c(-c2ccccc2)nc2ccc(Cl)cn12	1.3	nt	nt	-1	-8	nt
CC(=O)Nc1ccc(S(=O)(=O)N2CCN(c3nc(NC4CCCC4)c4ccccc4n3)CC2)cc1	1.1	-3	-1	-4	-5	1
Cc1csc(NC(=O)c2cc3c(s2)-c2ccccc2OC3)n1	1.6	43	63*	10	29	0.8
COc1ccc(NC(=O)CCCN2C(=O)/C(=C\c3ccco3)SC2=S)cc1	nt	nt	nt	9	2	nt
Cc1nn(C)c(C)c1/C=C1/SC(=S)NC1=O	nt	nt	nt	-2	32	nt
C=CCSc1nnc2c(n1)[nH]c1c(C)cccc12	1.6	31	84*	0	8	0.8
COc1ccc(C(=O)Nc2ccc(C)cn2)c(OC)c1	0	-82	-78	-8	76*	0.8
COC(=O)C1(CC(C)C)C=CCN1C(=O)c1ccccc1 (centres undefined)	1	nt	nt	nt	nt	nt
Brc1ccccc1-c1nnc(COc2cccc3cccnc23)o1	1.4	nt	nt	-2	10	nt
O=C1CN(C(=O)c2cc3ccccc3o2)c2ccccc2N1	nt	nt	nt	3	2	nt
Cc1nc2ccc(NC(=O)N3CCCCC3)cc2s1	1.4	54*	30	2	-7	1.1

High-throughput results as filed in PubChem BioAssay.
